Assays:
[1] = biological target: T1, Hemoglobin HbA (Homo sapiens) (UniProt P69905+P68871); assay: Inhibition of sickle hemoglobin polymerization in human whole blood assessed as formation of high oxygen affinity schiff-base adducts at 2 mM measured after 24 hrs by HPLC method relative to control; type: protein-complex assay; set-up: scale not given: the % may be the effect or the level left
Method in brief: (§1)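 Normal donor whole blood (30% hematocrit) or purified Hb (1.56 mM) incubated with compound (0.5, 1.0, 2.0 mM) at 37°C with shaking at 140 rpm for up to 24 h. Samples taken at 0.5, 1, 2, 4, 8, 12 and 24 h and quenched with cyanoborohydride/borohydride to fix Schiff-base adducts. Adducts quantified by cation-exchange HPLC. Peak read from the %modification-vs-time curve; AUC(0–24) by linear trapezoidal rule.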

[2] = biological target: T1, Hemoglobin HbA (Homo sapiens); assay: (§2) Induction of R-state stabilization of Hb in human homozygous sickle red blood cells assessed as change in oxygen pressure at which hemolysates are 50% saturated with oxygen incubated under air for 1 hr followed by 2 hrs incubation under hypoxic condition by oxygen equilibrium curve analysis
Method in brief: (§3)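 SS cells (20% hematocrit) given 0.5–2.0 mM compound, 1 h in air at 37°C, then 2 h hypoxia (4% O2) at 37°C. Cells washed in PBS and lysed hypotonically. About 100 μL clarified lysate placed in 4 ml 0.1 M potassium phosphate, pH 7.0, and read on a Hemox analyzer. ΔP50 = (P50 untreated − P50 treated)/P50 untreated × 100, relative to DMSO controls. Three biological replicates.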

[3] = biological target: T1, Hemoglobin HbA (Homo sapiens); assay: Inhibition of sickle hemoglobin polymerization in human cell free hemoglobin matrix assessed as formation of high oxygen affinity schiff-base adducts incubated for 60 to 90 mins by HPLC method relative to control; type: protein-complex assay; set-up: scale not given: the % may be the effect or the level left
[4] = biological target: T1, Hemoglobin HbA (Homo sapiens); assay: Inhibition of sickle hemoglobin polymerization in human whole blood assessed as formation of high oxygen affinity schiff-base adducts by HPLC method; type: protein-complex assay; settings: TDE = time-dependent effect; method in brief: as §1
[5] = biological target: T1, Hemoglobin HbA (Homo sapiens); assay: Inhibition of sickle hemoglobin polymerization in human homozygous sickle red blood cells assessed as formation of high oxygen affinity schiff-base adducts at 2 mM incubated under air for 1 hr followed by 2 hrs incubation under hypoxic condition by HPLC method relative to control; set-up: scale not given: the % may be the effect or the level left
Method in brief: (§4)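 Lysates from SS cells (20% hematocrit) exposed to 0.5, 1.0 or 2.0 mM compound, 1 h air then 2 h 4% O2 at 37°C. Cells washed in PBS and lysed hypotonically. Hb S adduct percentage taken from weak cation-exchange HPLC elution patterns (Poly CAT A column). Mean ± SD of three biological replicates.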

[6] = biological target: T1, Hemoglobin HbA (Homo sapiens); assay: Inhibition of sickle hemoglobin polymerization in human whole blood assessed as formation of high oxygen affinity schiff-base adducts at 2 mM measured up to 24 hrs by HPLC method relative to control; type: protein-complex assay; set-up: scale not given: the % may be the effect or the level left; method in brief: as §1
[7] = biological target: T1, Hemoglobin HbA (Homo sapiens); assay: as §2, with “with oxygen at 1 mM incubated under” for “with oxygen incubated under”, “curve analysis relative to control” for “curve analysis”; method in brief: as §3
[8] = biological target: T1, Hemoglobin HbA (Homo sapiens); assay: as §2, with “with oxygen at 0.5 mM incubated under” for “with oxygen incubated under”, “curve analysis relative to control” for “curve analysis”; method in brief: as §3
[9] = biological target: T1, Hemoglobin HbA (Homo sapiens); assay: Inhibition of sickle hemoglobin polymerization in human homozygous sickle red blood cells assessed as formation of high oxygen affinity schiff-base adducts at 1 mM incubated under air for 1 hr followed by 2 hrs incubation under hypoxic condition by HPLC method relative to control; set-up: scale not given: the % may be the effect or the level left; method in brief: as §4
[10] = biological target: T1, Hemoglobin HbA (Homo sapiens); assay: Inhibition of sickle hemoglobin polymerization in human whole blood assessed as formation of high oxygen affinity schiff-base adducts at 2 mM measured at 2 hrs by HPLC method relative to control; type: protein-complex assay; set-up: scale not given: the % may be the effect or the level left; method in brief: as §1
Erythrocyte [11] = assay: Antisickling activity in human homozygous sickle red blood cells at 0.5 mM incubated for 2 hrs under hypoxic condition relative to control; type: functional
Method in brief: (§5)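 Sickle (SS) red cell suspensions at 20% hematocrit, with or without compound (0.5, 1.0, 2.0 mM; DMSO <2% final, also in controls), held in air at 37°C for 1 h, then under 4% O2/96% N2 at 37°C for 2 h. Aliquots fixed in 2% glutaraldehyde without air exposure; sickling scored on bright-field images at 40x. Mean ± SD, three biological replicates.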

Erythrocyte [12] = assay: Antisickling activity in human homozygous sickle red blood cells incubated for 2 hrs under hypoxic condition; type: functional, cell-based; method in brief: as §5
Erythrocyte [13] = assay: Antisickling activity in human homozygous sickle red blood cells at 1 mM incubated for 2 hrs under hypoxic condition relative to control; type: functional; method in brief: as §5
[14] = biological target: T1, Hemoglobin HbA (Homo sapiens); assay: Inhibition of sickle hemoglobin polymerization in human whole blood assessed as formation of high oxygen affinity schiff-base adducts at 2 mM after 2 hrs by HPLC method relative to control; type: protein-complex assay; set-up: scale not given: the % may be the effect or the level left; method in brief: as §1
[15] = biological target: T1, Hemoglobin HbA (Homo sapiens); assay: as §2, with “with oxygen at 2 mM incubated under” for “with oxygen incubated under”, “curve analysis relative to control” for “curve analysis”; method in brief: as §3
Erythrocyte [16] = assay: Antisickling activity in human homozygous sickle red blood cells at 2 mM incubated for 2 hrs under hypoxic condition relative to control; type: functional; method in brief: as §5
[17] = biological target: T1, Hemoglobin HbA (Homo sapiens); assay: Inhibition of sickle hemoglobin polymerization in human homozygous sickle red blood cells assessed as formation of high oxygen affinity schiff-base adducts incubated under air for 1 hr followed by 2 hrs incubation under hypoxic condition by HPLC method; method in brief: as §4
[18] = biological target: T1, Hemoglobin HbA (Homo sapiens); assay: Inhibition of sickle hemoglobin polymerization in human homozygous sickle red blood cells assessed as formation of high oxygen affinity schiff-base adducts at 0.5 mM incubated under air for 1 hr followed by 2 hrs incubation under hypoxic condition by HPLC method relative to control; set-up: scale not given: the % may be the effect or the level left; method in brief: as §4
[19] = biological target: T1, Hemoglobin HbA (Homo sapiens); assay: Inhibition of sickle hemoglobin polymerization in human whole blood assessed as formation of high oxygen affinity schiff-base adducts at 2 mM measured at 12 hrs by HPLC method relative to control; type: protein-complex assay; set-up: scale not given: the % may be the effect or the level left; method in brief: as §1
[20] = biological target: T1, Hemoglobin HbA (Homo sapiens); assay: Inhibition of sickle hemoglobin polymerization in human cell free hemoglobin matrix assessed as formation of high oxygen affinity schiff-base adducts incubated for 90 mins by HPLC method relative to control; type: protein-complex assay; set-up: scale not given: the % may be the effect or the level left

T1 sequence (P68871 2-147 partner limits assumed): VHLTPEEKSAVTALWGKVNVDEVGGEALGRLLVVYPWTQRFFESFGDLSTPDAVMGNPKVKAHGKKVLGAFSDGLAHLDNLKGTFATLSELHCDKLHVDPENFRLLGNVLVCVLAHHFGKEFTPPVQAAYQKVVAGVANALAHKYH
T1 sequence (P69905 2-142 limits assumed): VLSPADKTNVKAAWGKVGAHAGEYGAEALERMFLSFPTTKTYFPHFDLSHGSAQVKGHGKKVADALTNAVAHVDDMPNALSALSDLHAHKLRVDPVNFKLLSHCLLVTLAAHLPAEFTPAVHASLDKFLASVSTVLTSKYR

| Activity [1] [%] | Activity [3] [%] | Activity [4] | Activity [5] [%] | Activity [6] [%] | Activity [9] [%] | Activity [10] [%] | Activity [14] [%] | Activity [17] | Activity [18] [%] | Activity [19] [%] | Activity [20] [%] | SMILES | Activity [2] | Activity [7] [%] | Activity [8] [%] | inhibition at 500 µM (Erythrocyte [11]) [%] | Activity (Erythrocyte [12]) | inhibition at 1000 µM (Erythrocyte [13]) [%] | Activity [15] [%] | inhibition at 2000 µM (Erythrocyte [16]) [%] |
| --- | --- | --- | --- | --- | --- | --- | --- | --- | --- | --- | --- | --- | --- | --- | --- | --- | --- | --- | --- | --- |
| 25 | 100 | Tde | 100 | 25 | 79 | 50 | 50 | Dose-dependent effect | – | – | – | COc1ccc(OCc2cccnc2)c(C=O)c1 | Dose-dependent effect | 49.2 | 24.8 | 14.9 | Dose-dependent effect | 59.5 | 75.8 | 90.5 |
| 15 | 100 | Tde | 82.5 | 15 | 58.7 | 50 | 45 | Dose-dependent effect | 32.8 | – | – | COc1ccc(OCc2ccncc2)c(C=O)c1 | Dose-dependent effect | 31.5 | 7.9 | 21.7 | Dose-dependent effect | 60.4 | 55.6 | 85.9 |
| 45 | 100 | Tde | 79.5 | – | 55.3 | – | – | Dose-dependent effect | 26.3 | 50 | – | COc1ccc(OCc2ccccn2)c(C=O)c1 | Dose-dependent effect | 38.1 | 22 | 24.3 | Dose-dependent effect | 64.8 | 61.4 | 90.3 |
| – | – | Tde | 12 | – | 5.6 | – | – | Dose-dependent effect | 3.3 | – | – | COc1cc(C=O)ccc1O [VANILLIN] | Dose-dependent effect | 10.6 | 1.2 | 4.2 | Dose-dependent effect | 7.3 | 21 | 7.3 |
| – | – | Tde | 51.6 | 60 | 24.8 | – | – | Dose-dependent effect | 12 | – | 50 | COc1ccc(C=O)c(OCc2ccccn2)c1 | Dose-dependent effect | 20.9 | 8.1 | 7.6 | Dose-dependent effect | 13.5 | 34.2 | 51.3 |
